Measurements: ChEMBL document CHEMBL1158424, “Design, synthesis and biological investigation of certain pyrazole-3-carboxylic acid derivatives as novel carriers for nitric oxide” (Bioorg Med Chem, 2009)
Converted amounts (≈) assume the structure as drawn. The source made the active and inactive calls. The calls are words filed in the database; no cut-off is given here.

Tests used:
[1] = tested on: Pseudomonas aeruginosa; test: Antibacterial activity against Pseudomonas aeruginosa after 24 hrs by agar cup diffusion method; format: functional
In short: (§1)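 Nutrient agar seeded with culture, poured 3–4 mm; six 10 mm cups per plate, one as DMF solvent control. Compounds dissolved in DMF (stock 1 mg/mL), two-fold serial dilutions 32–512 µg/mL, 0.1 mL per cup. Incubation 24 h at 37 °C; inhibition zone diameter read in mm. MIC taken as intercept of log concentration versus zone diameter plot; ciprofloxacin reference.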

[2] = tested on: Escherichia coli; test: Antibacterial activity against Escherichia coli C-600 after 24 hrs by agar cup diffusion method; format: functional; in short: as §1
[3] = tested on: Bacillus subtilis; test: Antibacterial activity against Bacillus subtilis after 24 hrs by agar cup diffusion method; format: functional; in short: as §1
[4] = tested on: Staphylococcus aureus; test: Antibacterial activity against Staphylococcus aureus NCTC 6571 after 24 hrs by agar cup diffusion method; format: functional; in short: as §1
[5] = tested on: Rattus norvegicus; test: Antiinflammatory activity in albino rat assessed as inhibition of carrageenan-induced paw edema at 100 mg/kg, po administered 30 mins prior to carrageenan challenge measured after 1 hr; format: functional
In short: (§2)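 Male albino rats, 140–150 g, groups of 5, acclimatized 3 days, water only on the last day. Oral dosing in carboxymethylcellulose vehicle 30 min before subplantar 1% carrageenan (0.1 mL) into one hind paw; contralateral paw given saline. Paw thickness by digital plethysmometer at 0–5 h. Percent inhibition from difference between paws, treated versus vehicle control; indomethacin reference; mean ± SEM.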

[6] = tested on: Rattus norvegicus; test: Antiinflammatory activity in albino rat assessed as inhibition of carrageenan-induced paw edema at 100 mg/kg, po administered 30 mins prior to carrageenan challenge measured after 2 hrs; format: functional; in short: as §2
[7] = tested on: Rattus norvegicus; test: Antiinflammatory activity in albino rat assessed as inhibition of carrageenan-induced paw edema at 100 mg/kg, po administered 30 mins prior to carrageenan challenge measured after 3 hrs; format: functional; in short: as §2
[8] = tested on: Rattus norvegicus; test: Antiinflammatory activity in albino rat assessed as inhibition of carrageenan-induced paw edema at 100 mg/kg, po administered 30 mins prior to carrageenan challenge measured after 4 hrs; format: functional; in short: as §2
[9] = tested on: Rattus norvegicus; test: Antiinflammatory activity in albino rat assessed as inhibition of carrageenan-induced paw edema at 100 mg/kg, po administered 30 mins prior to carrageenan challenge measured after 5 hrs; format: functional; in short: as §2
[10] = tested on: Rattus norvegicus; test: Gastrointestinal toxicity in albino rat assessed as ulcer index at 100 mg/kg, po; format: organism-based; set-up: dose 100 mg/kg, route oral; conditions: in vivo
In short: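 Rats from the paw edema study killed by ether overdose; stomachs removed, opened and examined for visible lesions. Each lesion scored 0–5 by length (0 none, 1 petechiae, 2 <1 mm, 3 1–2 mm, 4 2–4 mm, 5 >4 mm erosions). Scores summed per rat; group ulcer index is the mean lesion score.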

[11] = Nitric oxide release in phosphate buffer at pH 7.4 after 1 hr by Griess diazotization reaction method in presence of L-cysteine; set-up: concentration or dose not given beside the values
In short: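 Incubation in pH 7.4 phosphate buffer with L-cysteine for 1 h at 37 °C. Then 1 mL of mixture treated with Griess reagent (sulfanilamide, N-naphthylethylenediamine, phosphoric acid); absorbance read at 540 nm after 25 min. Nitrite quantified against sodium nitrite standard curve; % release = found/theoretical NO × 100.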

[12] = tested on: Rattus norvegicus; test: Gastroprotective activity in albino rat assessed as preventive index at 100 mg/kg, po; format: functional
In short: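 Preventive index = (UI of ulcered group − UI of treated group)/UI of ulcered group × 100. UI from lesion scoring (0–5 by erosion length) of stomachs of rats from the paw edema study.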

[13] = tested on: Rattus norvegicus; test: Gastrointestinal toxicity in albino rat assessed as incidence of gastric ulceration at 100 mg/kg, po by histopathological study; format: organism-based, Stomach; set-up: dose 100 mg/kg, route oral; conditions: in vivo
In short: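 Gastric sections dewaxed, rehydrated, stained with haematoxylin 5–7 min, differentiated in 1% HCl in 70% alcohol, stained with 1% eosin 10 min, dehydrated, cleared in xylene, mounted and examined by light microscopy.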

| SMILES | MIC [1] | MIC ([2]; C-600, 24 h) | MIC [3] | MIC ([4]; NCTC 6571, 24 h) | inhibition in vivo at 100 mg/kg [5] | inhibition in vivo at 100 mg/kg [6] | inhibition in vivo at 100 mg/kg [7] | inhibition in vivo at 100 mg/kg [8] | inhibition in vivo at 100 mg/kg [9] | UI [10] | MIC [2] | MIC [4] | Activity [11] | PI [12] | Activity [13] |
| --- | --- | --- | --- | --- | --- | --- | --- | --- | --- | --- | --- | --- | --- | --- | --- |
| O=C(O)c1ccc(NC(=O)c2nn(-c3ccccc3)c(-c3ccccc3)c2C(=O)c2ccccc2)cc1 | 25.3 µg/mL (≈ 52 µM) | 30.9 µg/mL (≈ 63.4 µM) | 34.8 µg/mL (≈ 71.4 µM) | 64 µg/mL (≈ 131 µM) | 23.6% | 25% | 27% | 41.2% | 46.4% | 17 |  |  |  |  |  |
| O=C(Nc1ccc(S(=O)(=O)Nc2ncccn2)cc1)c1nn(-c2ccccc2)c(-c2ccccc2)c1C(=O)c1ccccc1 | 44.3 µg/mL (≈ 73.8 µM) |  | 47 µg/mL (≈ 78.3 µM) |  | 18.2% | 18.2% | 25% | 27% | 41.2% | 9.3 | inactive | inactive |  |  |  |
| COc1ccc2c(c1)c(CC(=O)O)c(C)n2C(=O)c1ccc(Cl)cc1 [INDOMETHACIN] |  |  |  |  |  |  |  |  |  | 69.5 |  |  |  |  |  |
| COc1ccc(NC(=O)c2nn(-c3ccccc3)c(-c3ccccc3)c2/C(=N/O)c2ccccc2)cc1 | 9.7 µg/mL (≈ 19.9 µM) | 2.88 µg/mL (≈ 5.9 µM) | 43.9 µg/mL (≈ 89.8 µM) |  | 30.9% | 25% | 36.5% | 51.5% | 56.5% | 8.5 |  | inactive | 8% | 74% |  |
| O=C(O)c1cn(C2CC2)c2cc(N3CCNCC3)c(F)cc2c1=O [CIPROFLOXACIN] | 30.8 µg/mL (≈ 93 µM) | 1.2 µg/mL (≈ 3.62 µM) | 0.61 µg/mL (≈ 1.84 µM) | 52.4 µg/mL (≈ 158 µM) |  |  |  |  |  |  |  |  |  |  |  |
| CC(=O)c1ccc(NC(=O)c2nn(-c3ccccc3)c(-c3ccccc3)c2C(=O)c2ccccc2)cc1 | 32.4 µg/mL (≈ 66.7 µM) | 39.9 µg/mL (≈ 82.2 µM) | 1.75 µg/mL (≈ 3.6 µM) |  | 29.1% | 45.5% | 45% | 47.6% | 61.8% | 11 |  | inactive |  |  |  |
| Cc1ccc(NC(=O)c2nn(-c3ccccc3)c(-c3ccccc3)c2/C(=N/O)c2ccccc2)cc1 | 7.99 µg/mL (≈ 16.9 µM) | 28.6 µg/mL (≈ 60.6 µM) | 2.87 µg/mL (≈ 6.07 µM) |  | 12.7% | 20% | 36.5% | 45.6% | 82.6% | 3 |  | inactive | 10.1% |  |  |
| O=C(c1ccccc1)c1c(C(=O)N2CCN(C(=O)CO[N+](=O)[O-])CC2)nn(-c2ccccc2)c1-c1ccccc1 | 93.3 µg/mL (≈ 173 µM) | 64 µg/mL (≈ 119 µM) | 2.45 µg/mL (≈ 4.54 µM) |  | 45.5% | 30% | 43% | 45.6% | 68.1% | 5.5 |  | inactive | 13.8% | 76.08% | Non-toxic |
| O=C(OCCBr)c1nn(-c2ccccc2)c(-c2ccccc2)c1C(=O)c1ccccc1 | 6.04 µg/mL (≈ 12.7 µM) | 24 µg/mL (≈ 50.6 µM) | 47.5 µg/mL (≈ 99.9 µM) |  | 25.4% | 28.4% | 30.2% | 41.2% | 52.2% | 11 |  | inactive |  |  |  |
| O=C(O)c1nn(-c2ccccc2)c(-c2ccccc2)c1C(=O)c1ccccc1 | 1.92 µg/mL (≈ 5.21 µM) | 16.1 µg/mL (≈ 43.7 µM) | 10.8 µg/mL (≈ 29.2 µM) |  | 32.7% | 35% | 36.5% | 51.5% | 56.6% | 8 |  | inactive |  |  |  |
| O=C(c1ccccc1)c1c(C(=O)N2CCN(C(=O)CCl)CC2)nn(-c2ccccc2)c1-c1ccccc1 | 61.5 µg/mL (≈ 120 µM) | 1.37 µg/mL (≈ 2.67 µM) | 11.2 µg/mL (≈ 21.8 µM) |  |  |  |  |  |  |  |  | inactive |  |  |  |
| C/C(=N\O)c1ccc(NC(=O)c2nn(-c3ccccc3)c(-c3ccccc3)c2C(=O)c2ccccc2)cc1 | 27.2 µg/mL (≈ 54.4 µM) | 1.62 µg/mL (≈ 3.24 µM) | 90.4 µg/mL (≈ 181 µM) |  | 16.4% | 33.3% | 33.3% | 51.5% | 62.3% | 4 |  | inactive | 11.6% |  |  |
| COc1ccc(NC(=O)c2nn(-c3ccccc3)c(-c3ccccc3)c2C(=O)c2ccccc2)cc1 | 22.9 µg/mL (≈ 48.4 µM) | 4.5 µg/mL (≈ 9.5 µM) | 43.8 µg/mL (≈ 92.5 µM) |  | 40% | 42.5% | 28.3% | 43% | 52.9% | 33.3 |  | inactive |  |  |  |
| O=C(Nc1ccc(S(=O)(=O)Nc2ncccn2)cc1)c1nn(-c2ccccc2)c(-c2ccccc2)c1/C(=N/O)c1ccccc1 | 23.3 µg/mL (≈ 37.9 µM) | 30.9 µg/mL (≈ 50.1 µM) | 54.7 µg/mL (≈ 88.8 µM) |  | 16.4% | 26.7% | 31.7% | 51.5% | 56.5% | 7.6 |  | inactive | 7.4% |  |  |
| O=C(c1ccccc1)c1c(C(=O)N2CCNCC2)nn(-c2ccccc2)c1-c1ccccc1 | 84.5 µg/mL (≈ 194 µM) | 1.92 µg/mL (≈ 4.4 µM) | 2.18 µg/mL (≈ 4.99 µM) |  | 35% | 41.7% | 28.6% | 51.5% | 66.7% | 23 |  | inactive |  |  | Toxic |
| O=C(OCCO)c1nn(-c2ccccc2)c(-c2ccccc2)c1C(=O)c1ccccc1 | 1.29 µg/mL (≈ 3.13 µM) | 7.95 µg/mL (≈ 19.3 µM) | 3.88 µg/mL (≈ 9.41 µM) |  | 19.7% | 51.5% | 66.4% | 68.6% | 71.7% | 9 |  | inactive |  |  |  |
| O=C(OCCO[N+](=O)[O-])c1nn(-c2ccccc2)c(-c2ccccc2)c1C(=O)c1ccccc1 | 11.3 µg/mL (≈ 24.7 µM) | 15.3 µg/mL (≈ 33.4 µM) | 21.7 µg/mL (≈ 47.4 µM) |  | 29.1% | 35% | 47.6% | 58.8% | 71% | 7.5 |  | inactive | 7.1% |  |  |
| O=C(Nc1ccc(Cl)cc1)c1nn(-c2ccccc2)c(-c2ccccc2)c1/C(=N/O)c1ccccc1 | 10.3 µg/mL (≈ 20.9 µM) | 14.1 µg/mL (≈ 28.6 µM) | 5.82 µg/mL (≈ 11.8 µM) | 90.4 µg/mL (≈ 183 µM) | 23.6% | 23.3% | 47.6% | 55.9% | 60.9% | 7.5 |  |  | 7.8% |  | Non-toxic |
| O=C(Nc1ccc(Cl)cc1)c1nn(-c2ccccc2)c(-c2ccccc2)c1C(=O)c1ccccc1 | 25.1 µg/mL (≈ 52.5 µM) |  | inactive |  | 45.5% | 40% | 35% | 36.5% | 55.9% | 20.3 | inactive | inactive |  |  | Toxic |
| Cc1ccc(NC(=O)c2nn(-c3ccccc3)c(-c3ccccc3)c2C(=O)c2ccccc2)cc1 | 4.3 µg/mL (≈ 9.4 µM) | 16.1 µg/mL (≈ 35.3 µM) | 33.8 µg/mL (≈ 73.9 µM) |  | 42.5% | 29.1% | 28.3% | 30.2% | 51.2% | 4 |  | inactive |  |  |  |
| O=C(O)c1ccc(NC(=O)c2nn(-c3ccccc3)c(-c3ccccc3)c2/C(=N/O)c2ccccc2)cc1 | 13.6 µg/mL (≈ 27.1 µM) | 2.8 µg/mL (≈ 5.57 µM) | 29.5 µg/mL (≈ 58.7 µM) | 50.5 µg/mL (≈ 100 µM) | 45.5% | 45% | 47.6% | 61.8% | 81.2% | 8.5 |  |  | 9.3% |  |  |
